Screening results deposited in PubChem by several laboratories.
SENP8 block-1 = inhibitors of human SENP8 protease. Q96LD8. recombinant SENP8, Nedd8 substrate fluorescence. inhibition, % at 20 µM. hit rate 0.64% among 360,000; in the data active means inhibition mostly above about 40%, no sharp cut-off; inactive means mostly below about 27%
SENP7 inh = inhibitors of human SENP7 protease. Q9BQF6. recombinant SENP7, Z-RLRGG-aminoluciferin luminescence, 40 min. inhibition, % at 5 µM. hit rate 1.5% among 330,000;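 active means inhibition above about 50% at the single test dose, limit read from the data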;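 further: plate controls were DMSO with enzyme for no effect and no enzyme buffer wells for full effect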
SENP8 block-2 = blocks the human protease SENP8 | purified SENP8, Z-RLRGG-aminoluciferin cleavage, luminescence | inhibition, % at 10 µM | hit rate 1.2% among 330,000 | AID 2540; in the data active means inhibition above about 50%
SENP1 FRET inh = SENP1 (human) catalytic domain inhibition; Q9P0U3; recombinant SENP1 catalytic domain, CyPet-SUMO1-YPet FRET cleavage; inhibition, % at 10 µM; hit rate 0.21% among 360,000;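 active means inhibition at least 30% at 10 µM, raw YFP signal under a set limit, fluorescence ratio 0.5 to 1.5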;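 further: 0% = enzyme with DMSO and 100% = no enzyme wells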
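Material: hSENP1 catalytic domain, recombinant; medium: Tris pH 8 with BME, BSA, NP40 and catalase; compound: single concentration of 10 µM compound, 0.5% DMSO final; technique: FRET read of cyan and yellow fluorescence; timing: 50 min enzyme reaction, room temperature, light-protected; reagent: SFCypet-SUMO1-SFYpet substrate at 25 nM; control set: no-enzyme low, enzyme-DMSO high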
SENP6 block = SENP6 protease inhibition; Recombinant SENP6 catalytic domain, aminoluciferin luminescence; Q9GZR1; hit rate 1.8% among 330,000; inhibition, % at 10 µM;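 active means inhibition above about 50% at the single tested dose, limit read from the data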;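 further: plate controls were DMSO wells with enzyme for no effect and DMSO wells lacking enzyme for full effect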
Target sequence (Q9GZR1 628-1112 limits assumed): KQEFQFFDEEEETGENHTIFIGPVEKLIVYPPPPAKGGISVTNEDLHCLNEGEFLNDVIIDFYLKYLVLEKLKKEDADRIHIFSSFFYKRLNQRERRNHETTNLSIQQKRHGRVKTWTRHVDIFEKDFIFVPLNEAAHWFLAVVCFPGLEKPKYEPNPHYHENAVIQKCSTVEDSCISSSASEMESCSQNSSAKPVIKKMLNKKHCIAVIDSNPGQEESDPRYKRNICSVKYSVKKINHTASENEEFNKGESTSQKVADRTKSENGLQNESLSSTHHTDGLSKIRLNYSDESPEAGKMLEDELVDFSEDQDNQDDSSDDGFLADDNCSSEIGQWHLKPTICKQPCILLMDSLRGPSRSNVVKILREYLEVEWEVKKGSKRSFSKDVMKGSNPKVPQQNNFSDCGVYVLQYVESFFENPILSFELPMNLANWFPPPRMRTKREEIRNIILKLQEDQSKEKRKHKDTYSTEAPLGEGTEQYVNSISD
Platelet DG rel = platelet dense granule release activity | inhibition, %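 (compounds screened at 7.5 µM in platelet-rich plasma)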 | hit rate 0.22% among 300,000 | AID 1663 | human platelet-rich plasma, SFLLRN dense granule ATP release, luminescence;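 active means mean replicate score, as percent of positive control, at or above 50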
* marks the source's active call; other numbers are inactive results; . = no result shown. Compounds with a hit are over-represented: about 2.6% of the library has one in this group of screens.

SMILES	SENP8 block-1	SENP7 inh	SENP8 block-2	SENP1 FRET inh	SENP6 block	Platelet DG rel
COC(=O)c1cc(/C=C/c2ccccc2)on1	-24	-1	-11	0	27	-10
CN=c1scc(-c2ccccc2Br)n1/N=C/c1ccc[nH]1	.	1	22	.	9	0
O=[N+]([O-])c1cc(C=Nc2cccc3c(O)cccc23)ccc1Cl	.	25	60*	.	84*	-17
COc1ccc(CC(=O)NC2CC(C)(C)NC(C)(C)C2)cc1OC	6	8	-1	1	-3	-3
CC(C)C[C@H]1CNC(=S)N1C[C@H]1CCCN1C[C@H](CC(C)C)N1C[C@H](Cc2ccc(O)cc2)N(CC2CCCCC2)C1=S	12	.	.	0	.	.
COCCCNC(=O)C[C@H]1C[C@H](C(=O)N(C(C)C)C(C)C)[C@@]2(C)c3[nH]c4ccc(Cl)cc4c3CCN2C1=O	7	0	.	3	.	.
COC(=O)c1c[nH]c2c1-c1cc(C(=O)OCc3ccccc3)n(S(=O)(=O)c3ccc(C)cc3)c1C(=O)C2=O	105*	.	.	2	.	.
CC1(C)CC(N2CCC(=O)NC2=S)CC(C)(C)N1	17	-3	-4	1	-18	69*
CC(=O)N1CCc2cc(N=NC3=C(O)CC(C)(C)CC3=O)ccc21	24	9	3	67*	6	2
CCN(CC)S(=O)(=O)c1ccc(N2CC(C(=O)N3Cc4ccccc4CC3C(N)=O)CC2=O)cc1 (stereo not drawn)	9	-3	8	-2	4	.
O=C(CCc1ccc(S(=O)(=O)N2CCOCC2)cc1)N/N=C/c1ccc(O)c(O)c1O	39*	8	-3	3	-5	15
COc1cccc2c1C(=O)c1c(O)c3c(c(O)c1C2=O)CC(O)(C(C)=O)CC3OC1CC(O)C(O)C(C)O1 (stereo not drawn)	50*	.	.	101	.	.
CCOc1ccc(Oc2cc(N)cc([N+](=O)[O-])c2)cc1	30	-7	-7	5	-3	-6
COc1ccc(/C=N/N=C(\N)c2nonc2N)cc1	12	.	.	0	.	68*
COc1ccc(C(=O)COC(=O)c2cccnc2SC)cc1	3	71*	29	4	27	2
Nc1ccc(N)c(C(=O)O)c1	-13	4	17	38*	-53	-1
CCOC(=O)C1CCN(Cc2nnc(-c3ccccc3C)o2)CC1	16	3	12	0	21	-3
Cc1onc(-c2ccccc2Cl)c1C(=O)Nc1nc2ccc(S(C)(=O)=O)cc2s1	-339	-12	-1	-4	-8	6
O=C(NN1C(=O)/C(=C/c2ccc(O)c([N+](=O)[O-])c2)SC1=S)c1ccccc1Cl	24	7	4	32*	-18	4
Cc1ccc(C(=O)O/N=C(\N)c2cccc([N+](=O)[O-])c2)cc1	14	49	12	5	44	8
C[C@@H]1COC(=O)[C@H](Cc2ccc(F)cc2)C/C=C\C[C@@H](CC(=O)NCCO)C(=O)N1	13	6	-6	1	0	.
C=C(C)C(=O)Oc1ccc(N2C(=O)CCC2=O)cc1	29	-4	2	2	1	0
COc1ccccc1N(Cc1ccccc1)S(=O)(=O)c1cccc(C(=O)Nc2cc(C)ccn2)c1	11	-2	26	1	42	-19
Cc1ccc(NC(=S)N=Nc2c(O)n(C)c3ccc(S(=O)(=O)N4CCOCC4)cc23)cc1	30*	.	.	6	.	-13
O=S(=O)(Nc1ccc(-c2ccc(N3CCOCC3)nn2)cc1)c1ccc(Cl)c(Cl)c1	-38	-1	-1	0	-2	50*
SMILES	SENP8 block-1	SENP7 inh	SENP8 block-2	SENP1 FRET inh	SENP6 block	Platelet DG rel
O=C(NCc1ccccc1)c1ccccc1OCC(=O)N1CCCCC1	21	13	2	-1	4	0
O=C(Nc1nc2cc3c(cc2s1)OCCO3)c1cccs1	-385	98*	94*	1	96*	31
CCOc1cc2c(c3c1C(c1ccccc1)N(S(=O)(=O)c1ccc(C)cc1)C3)C(=O)C=CC2=O (stereo not drawn)	-94	.	.	4	.	.
Cc1cc[n+](-c2[nH]c(=O)sc2/C=N/NC([S-])=Nc2ccccc2)cc1	33	1	-5	25	-4	5
Cc1ccccc1NC(=O)CC1SC(=O)N(c2ccccc2)C1=O (stereo not drawn)	55*	8	-8	8	-1	1
S=C(Nc1ccccc1)c1nc2ccccc2s1	-12	67*	48	2	-17	2
O=C(Nc1ccccc1)OCc1cc(-c2ccccc2Cl)on1	10	-1	-8	-1	-5	52*
Cc1ccc(N=C2NC(=O)/C(=C/c3cccn3C)S2)c(C)c1	14	-6	-12	-38	-12	14
O=C(Nc1ccc(N2CCCC2)cc1)c1ccc2ccccc2c1	-7	1	12	2	8	0
